The values that follow come from paper PMC9042899 (RSC Advances, 2021).

The target in assay [1] is CIAP (calf intestinal alkaline phosphatase) (Bos taurus, UniProt P19111). Briefly: Alkaline phosphatase. The class given is biochemical. To be noted: for IC50: Alkaline phosphatase IC50 ± SEM, CIAP, substrate p-NPP, pH 9.5, 37 °C, mean ± SEM, NA = No activity.
The subject of assay [2] is alkaline phosphatase. Briefly: Enzyme inhibition kinetic study. Format: biochemical. To be noted: inhibitor 0.00, 1.15, 2.30, 4.60 and 9.20 μM; substrate p-NPP. In short, it runs like this: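 Enzyme, buffer and pre-incubation were as in the AP inhibition assay. p-NPP was used at 10, 5, 2.5, […] and 0.625 mM. Maximum initial velocities came from the linear part of absorbance over up to 10 min. Inhibition type was assigned from Lineweaver–Burk plots of 1/V vs. 1/[S].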

Assay [3] concerns the target AP. The conditions noted are these: traditional AP inhibitors; ref 34g; cited from earlier work.

CIAP (calf intestinal alkaline phosphatase), sequence (P19111 20-506 limits assumed): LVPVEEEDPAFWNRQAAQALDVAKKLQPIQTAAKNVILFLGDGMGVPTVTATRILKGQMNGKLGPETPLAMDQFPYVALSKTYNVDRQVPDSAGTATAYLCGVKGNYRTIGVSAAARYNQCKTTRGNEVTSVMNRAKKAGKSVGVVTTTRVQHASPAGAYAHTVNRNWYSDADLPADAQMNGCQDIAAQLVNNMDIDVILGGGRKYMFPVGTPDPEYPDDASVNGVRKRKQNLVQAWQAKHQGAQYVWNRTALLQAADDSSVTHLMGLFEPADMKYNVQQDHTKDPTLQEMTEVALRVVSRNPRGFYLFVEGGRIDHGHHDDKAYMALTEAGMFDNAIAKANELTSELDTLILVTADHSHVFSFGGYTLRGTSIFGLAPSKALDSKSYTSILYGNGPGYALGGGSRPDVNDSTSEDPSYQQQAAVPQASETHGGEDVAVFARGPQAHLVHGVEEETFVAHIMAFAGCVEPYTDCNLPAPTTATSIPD

What is called IC50 is the concentration that inhibits the measured activity by half. In assay [1], `O=C(C=Cc1ccco1)c1cc(Br)cc(Br)c1O` [Compound 1, 1-(3,5-Dibromo-2-hydroxyphenyl)-3-(furan-2-yl)prop-2-en-1-one] showed an IC50 of 4.31 ± 0.154 µM.
The same measure, in the same setting: the figure for `O=C(C=Cc1ccc(Cl)cc1)c1cc(Br)cc(Br)c1O` [Compound 2, 3-(4-Chlorophenyl)-1-(3,5-dibromo-2-hydroxyphenyl)prop-2-en-1-one] is 6.23 ± 0.098 µM.
Same read-out and setting: the figure for `COc1ccc(C=CC(=O)c2cc(Cl)cc([N+](=O)[O-])c2O)cc1` [Compound 4, 1-(5-Chloro-2-hydroxy-3-nitrophenyl)-3-(4-methoxyphenyl)prop-2-en-1-one] is 3.14 ± 0.176 µM; for `O=C(C=Cc1ccc(F)cc1)c1cc(Cl)cc([N+](=O)[O-])c1O` [Compound 5, 1-(5-Chloro-2-hydroxy-3-nitrophenyl)-3-(4-fluorophenyl)prop-2-en-1-one] it is 7.55 ± 0.265 µM.
Same read-out and setting: the same measure for `CN(C)c1ccc(C=CC(=O)c2cc(Cl)cc([N+](=O)[O-])c2O)cc1` [Compound 6, 1-(5-Chloro-2-hydroxy-3-nitrophenyl)-3-(4-(dimethylamino)phenyl)prop-2-en-1-one]: 3.02 ± 0.087 µM.
With `Cc1ccc(C=CC(=O)c2cc(Cl)cc([N+](=O)[O-])c2O)c(C)c1` [Compound 8, 1-(5-Chloro-2-hydroxy-3-nitrophenyl)-3-(2,4-dimethylphenyl)prop-2-en-1-one], in assay [1], half-maximal inhibition (IC50) required 12.6 ± 0.298 µM.
Still for that read-out and setting: the same measure for `O=C(C=Cc1cccs1)c1cc(Cl)cc([N+](=O)[O-])c1O` [Compound 9, 1-(5-Chloro-2-hydroxy-3-nitrophenyl)-3-(thiophen-2-yl)prop-2-en-1-one]: 8.45 ± 0.245 µM.
`CCCOc1ccc(C=CC(=O)c2cc(Cl)cc([N+](=O)[O-])c2O)cc1OC` [Compound 10, 1-(5-Chloro-2-hydroxy-3-nitrophenyl)-3-(3-methoxy-4-propoxyphenyl)prop-2-en-1-one] registered an IC50 in assay [1] of 6.97 ± 0.097 µM.
`COc1cc(C=CC(=O)c2cc(Cl)cc([N+](=O)[O-])c2O)ccc1OCc1ccccc1` [Compound 11, 3-(4-(Benzyloxy)-3-methoxyphenyl)-1-(5-chloro-2-hydroxy-3-nitrophenyl)prop-2-en-1-one]: 9.56 ± 0.263 µM corresponded to half-maximal inhibition in assay [1] (IC50). This IC50 and that of the compound before are within 1.5-fold of each other.
Still for that read-out and setting: the same measure for `O=C1C(=Cc2ccc(Cl)cc2)Oc2cc(Br)cc(Br)c21` [Compound 12, 4,6-Dibromo-2-(4-chlorobenzylidene)benzofuran-3(2H)-one]: 2.16 ± 0.048 µM; for `O=C1C(=Cc2ccc(C(F)(F)F)cc2)Oc2cc(Br)cc(Br)c21` [Compound 13, 4,6-Dibromo-2-(4-(trifluoromethyl)benzylidene)benzofuran-3(2H)-one]: 5.79 ± 0.081 µM.
The same measure, in the same setting: the figure for `O=C1C(=Cc2ccco2)Oc2cc(Br)cc(Br)c21` [Compound 14, 4,6-Dibromo-2-(furan-2-ylmethylene)benzofuran-3(2H)-one] is 4.66 ± 0.051 µM.
Same read-out and setting: the same measure for `CN(C)c1ccc(C=C2Oc3cc(Cl)cc([N+](=O)[O-])c3C2=O)cc1` [Compound 15, 6-Chloro-2-(4-(dimethylamino)benzylidene)-4-nitrobenzofuran-3(2H)-one]: 2.15 ± 0.056 µM; for `O=C1C(=Cc2ccc(Cl)cc2)Oc2cc(Cl)cc([N+](=O)[O-])c21` [Compound 16, 6-Chloro-2-(4-chlorobenzylidene)-4-nitrobenzofuran-3(2H)-one]: 2.13 ± 0.034 µM; for `O=C1C(=Cc2ccc(F)cc2)Oc2cc(Cl)cc([N+](=O)[O-])c21` [Compound 17, 6-Chloro-2-(4-fluorobenzylidene)-4-nitrobenzofuran-3(2H)-one]: 4.88 ± 0.086 µM.
In the case of `Cc1ccc(C=C2Oc3cc(Cl)cc([N+](=O)[O-])c3C2=O)c(C)c1` [Compound 18, 6-Chloro-2-(2,4-dimethylbenzylidene)-4-nitrobenzofuran-3(2H)-one], the IC50 in assay [1] was found to be 1.15 ± 0.043 µM.
For `O=C1C(=Cc2cccs2)Oc2cc(Cl)cc([N+](=O)[O-])c21` [Compound 19, 6-Chloro-4-nitro-2-(thiophen-2-ylmethylene)benzofuran-3(2H)-one], the IC50 in assay [1] turned out to be 5.88 ± 0.083 µM.
In assay [1], `COc1ccc(C=C2Oc3cc(Cl)cc([N+](=O)[O-])c3C2=O)cc1` [Compound 20, 6-Chloro-2-(4-methoxybenzylidene)-4-nitrobenzofuran-3(2H)-one] yielded an IC50 of 1.05 ± 0.029 µM. Moreover, the “fold higher inhibition compared to KH2PO4” value in assay [1] (ratio of IC50 values vs standard KH2PO4) is around 2.6 fold. In assay [2], the “type of enzyme inhibition (Lineweaver–Burk plot)” value is recorded as “non-competitive”.
For `CCCOc1ccc(C=C2Oc3cc(Cl)cc([N+](=O)[O-])c3C2=O)cc1OC` [Compound 21, 6-Chloro-2-(3-methoxy-4-propoxybenzylidene)-4-nitrobenzofuran-3(2H)-one], the IC50 in assay [1] worked out at 2.33 ± 0.059 µM.
Still for that read-out and setting: the same measure for `COc1cc(C=C2Oc3cc(Cl)cc([N+](=O)[O-])c3C2=O)ccc1OCc1ccccc1` [Compound 22, 2-(4-(Benzyloxy)-3-methoxybenzylidene)-6-chloro-4-nitrobenzofuran-3(2H)-one]: 5.54 ± 0.079 µM.
The term Ki denotes the equilibrium dissociation constant of an inhibitor or competing ligand from its target. In the case of `c1ccc([C@H]2CN3CCSC3=N2)cc1` [levamisole], the inhibition constant Ki in assay [3] is 16 µM.
For the compound `Cn1c(=O)c2[nH]cnc2n(C)c1=O` [theophylline], the Ki in assay [3] was 82 µM.
